Test results published in ChEMBL document CHEMBL2375359, “Synthesis and antibacterial evaluation of novel pleuromutilin derivatives” (2013).
Values after ≈ are worked out from the molar mass of the structure shown.

Assays:
Type in all cases: functional
[1] = tested on: Staphylococcus epidermidis; test: Antibacterial activity against methicillin-resistant Staphylococcus epidermidis at 320 ug/ml after 24 hrs by Oxford cup assay; details: read-out: IZ
Summary of the method: (§1)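 Oxford cup diffusion: clinical isolate inoculum in 0.9% saline set by McFarland standard, spread evenly on nutrient agar. Cups placed equidistant on the surface and filled with compound solutions prepared as for the agar dilution test, at several concentrations. Inhibition zone measured after 24 h at 37 °C.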

Staphylococcus aureus [2] = test: Antibacterial activity against methicillin-resistant Staphylococcus aureus after 48 hrs by agar dilution method
Summary of the method: (§2)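 Agar dilution per NCCLS: 2-fold serial dilutions incorporated into hot Mueller-Hinton agar. Clinical isolates grown from blood slants, suspended in sterile 0.90% NaCl to about 10⁵–10⁶ cfu/mL, spotted onto plates. Incubation 36.5 °C, 48 h. MIC taken as the lowest concentration giving complete growth inhibition. Run in triplicate at pH 7.40.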

[3] = tested on: Staphylococcus epidermidis; test: Antibacterial activity against methicillin-resistant Staphylococcus epidermidis at 80 ug/ml after 24 hrs by Oxford cup assay; details: read-out: IZ; summary of the method: as §1
Escherichia coli [4] = test: Antibacterial activity against Escherichia coli at 80 ug/ml after 24 hrs by Oxford cup assay; details: read-out: IZ
Summary of the method: (§3)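 Oxford cup diffusion with clinical isolates. Inoculum made in 0.9% saline to a McFarland standard and spread evenly on nutrient agar. Compound solutions, prepared as for the agar dilution test, were added at the stated concentration to Oxford cups set equidistant on the agar surface. Inhibition zones were measured after 24 h at 37 °C.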

[5] = tested on: Staphylococcus epidermidis; test: Antibacterial activity against methicillin-resistant Staphylococcus epidermidis at 160 ug/ml after 24 hrs by Oxford cup assay; details: read-out: IZ; summary of the method: as §1
Streptococcus agalactiae [6] = test: Antibacterial activity against Streptococcus agalactiae after 48 hrs by agar dilution method
Summary of the method: (§4)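 Agar dilution per NCCLS on clinical isolates. 2-fold serial dilutions of compound (2 mL) mixed into 18 mL hot Mueller-Hinton agar. Inoculum from blood slants, adjusted to approx. 10⁵–10⁶ cfu/mL in sterile 0.90% NaCl, then spotted onto the plates. Incubated 36.5 °C, 48 h. MIC is the lowest concentration giving complete growth inhibition. Run in triplicate at pH 7.40.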

Streptococcus agalactiae [7] = test: Antibacterial activity against Streptococcus agalactiae at 160 ug/ml after 24 hrs by Oxford cup assay; details: read-out: IZ; summary of the method: as §3
Escherichia coli [8] = test: Antibacterial activity against Escherichia coli at 160 ug/ml after 24 hrs by Oxford cup assay; details: read-out: IZ; summary of the method: as §3
Staphylococcus aureus [9] = test: Antibacterial activity against methicillin-resistant Staphylococcus aureus at 80 ug/ml after 24 hrs by Oxford cup assay; details: read-out: IZ; summary of the method: as §1
[10] = tested on: Staphylococcus epidermidis; test: Antibacterial activity against methicillin-resistant Staphylococcus epidermidis after 48 hrs by agar dilution method; summary of the method: as §2
Escherichia coli [11] = test: Antibacterial activity against Escherichia coli at 320 ug/ml after 24 hrs by Oxford cup assay; details: read-out: IZ; summary of the method: as §3
Staphylococcus aureus [12] = test: Antibacterial activity against methicillin-resistant Staphylococcus aureus at 320 ug/ml after 24 hrs by Oxford cup assay; details: read-out: IZ; summary of the method: as §1
Streptococcus agalactiae [13] = test: Antibacterial activity against Streptococcus agalactiae at 80 ug/ml after 24 hrs by Oxford cup assay; details: read-out: IZ; summary of the method: as §3
Streptococcus agalactiae [14] = test: Antibacterial activity against Streptococcus agalactiae at 320 ug/ml after 24 hrs by Oxford cup assay; details: read-out: IZ; summary of the method: as §3
Escherichia coli [15] = test: Antibacterial activity against Escherichia coli after 48 hrs by agar dilution method; summary of the method: as §4
Staphylococcus aureus [16] = test: Antibacterial activity against methicillin-resistant Staphylococcus aureus at 160 ug/ml after 24 hrs by Oxford cup assay; details: read-out: IZ; summary of the method: as §1

Structure (SMILES) | zone of inhibition at 320 µg/mL [1] [mm] | MIC (Staphylococcus aureus [2]) [µg/mL] | zone of inhibition at 80 µg/mL [3] [mm] | zone of inhibition at 80 µg/mL (Escherichia coli [4]) [mm] | zone of inhibition at 160 µg/mL [5] [mm] | MIC (Streptococcus agalactiae [6]) [µg/mL] | zone of inhibition at 160 µg/mL (Streptococcus agalactiae [7]) [mm] | zone of inhibition at 160 µg/mL (Escherichia coli [8]) [mm] | zone of inhibition at 80 µg/mL (Staphylococcus aureus [9]) [mm] | MIC [10] [µg/mL] | zone of inhibition at 320 µg/mL (Escherichia coli [11]) [mm] | zone of inhibition at 320 µg/mL (Staphylococcus aureus [12]) [mm] | zone of inhibition at 80 µg/mL (Streptococcus agalactiae [13]) [mm] | zone of inhibition at 320 µg/mL (Streptococcus agalactiae [14]) [mm] | MIC (Escherichia coli [15]) [µg/mL] | zone of inhibition at 160 µg/mL (Staphylococcus aureus [16]) [mm]
C=C[C@]1(C)C[C@@H](OC(=O)CSC(C)(C)CNC(=O)c2ccccc2Cl)[C@]2(C)[C@H](C)CC[C@]3(CCC(=O)[C@H]32)[C@@H](C)[C@@H]1O | 13.4 | 0.5 (≈ 0.827 µM) | 11.4 | 11.3 | 12.2 | 8 (≈ 13.2 µM) | 11.2 | 11.9 | 14.1 | 1 (≈ 1.65 µM) | 14.5 | 14.2 | 10.6 | 10.8 | 4 (≈ 6.62 µM) | 12.2
C=C[C@]1(C)C[C@@H](OC(=O)CSC(C)(C)CNC(=O)c2cccc(Cl)c2)[C@]2(C)[C@H](C)CC[C@]3(CCC(=O)[C@H]32)[C@@H](C)[C@@H]1O | 11.9 | 8 (≈ 13.2 µM) | 9.45 | 11.9 | 10.6 | 32 (≈ 53 µM) | 13.9 | 10.7 | 11.9 | 16 (≈ 26.5 µM) | 15.7 | 13.5 | 10.4 | 12.2 | 8 (≈ 13.2 µM) | 13.1
C=C[C@]1(C)C[C@@H](OC(=O)CSC(C)(C)CNC(=O)c2ccc(Cl)cc2)[C@]2(C)[C@H](C)CC[C@]3(CCC(=O)[C@H]32)[C@@H](C)[C@@H]1O | 12.4 | 1 (≈ 1.65 µM) | 8.72 | 11.8 | 12.7 | 4 (≈ 6.62 µM) | 12.1 | 12.9 | 11.8 | 0.5 (≈ 0.827 µM) | 12.6 | 14.6 | 10.8 | 14 | 2 (≈ 3.31 µM) | 13.8
C=C[C@]1(C)C[C@@H](OC(=O)CSC(C)(C)CNC(=O)c2ccccc2C)[C@]2(C)[C@H](C)CC[C@]3(CCC(=O)[C@H]32)[C@@H](C)[C@@H]1O | 13.8 | 0.25 (≈ 0.428 µM) | 10.7 | 12.1 | 12.9 | 0.5 (≈ 0.856 µM) | 10.9 | 13.7 | 10.3 | 16 (≈ 27.4 µM) | 15 | 12.3 | 10 | 12.4 | 2 (≈ 3.43 µM) | 11.8
C=C[C@]1(C)C[C@@H](OC(=O)CSC(C)(C)CNC(=O)c2cccc(C)c2)[C@]2(C)[C@H](C)CC[C@]3(CCC(=O)[C@H]32)[C@@H](C)[C@@H]1O | 12.4 | 1 (≈ 1.71 µM) | 9.9 | 11.3 | 10.8 | 2 (≈ 3.43 µM) | 13 | 13.7 | 11.2 | 16 (≈ 27.4 µM) | 15.5 | 13.1 | 13 | 13.6 | 8 (≈ 13.7 µM) | 13.2
C=C[C@]1(C)C[C@@H](OC(=O)CSC(C)(C)CNC(=O)c2ccc(C)cc2)[C@]2(C)[C@H](C)CC[C@]3(CCC(=O)[C@H]32)[C@@H](C)[C@@H]1O | 12.1 | 0.25 (≈ 0.428 µM) | 10.9 | 9.8 | 10.3 | 0.5 (≈ 0.856 µM) | 10.9 | 15.1 | 10.4 | 16 (≈ 27.4 µM) | 16.6 | 12.6 | 9.82 | 12.3 | 4 (≈ 6.85 µM) | 11.5
C=C[C@]1(C)C[C@@H](OC(=O)CSC(C)(C)CNC(=O)c2ccccc2OC)[C@]2(C)[C@H](C)CC[C@]3(CCC(=O)[C@H]32)[C@@H](C)[C@@H]1O | 13.5 | 0.25 (≈ 0.417 µM) | 10.8 | 12.4 | 12.5 | 2 (≈ 3.33 µM) | 13 | 15.5 | 9.5 | 8 (≈ 13.3 µM) | 17.4 | 12.4 | 11.8 | 13.7 | 4 (≈ 6.67 µM) | 12.1
C=C[C@]1(C)C[C@@H](OC(=O)CSC(C)(C)CNC(=O)c2cccc(OC)c2)[C@]2(C)[C@H](C)CC[C@]3(CCC(=O)[C@H]32)[C@@H](C)[C@@H]1O | 12.5 | 2 (≈ 3.33 µM) | 11.4 | 12.2 | 11.7 | 4 (≈ 6.67 µM) | 12.4 | 13.3 | 11.8 | 32 (≈ 53.3 µM) | 14.3 | 12.8 | 12.6 | 13.4 | 8 (≈ 13.3 µM) | 13
C=C[C@]1(C)C[C@@H](OC(=O)CSC(C)(C)CNC(=O)c2ccc(OC)cc2)[C@]2(C)[C@H](C)CC[C@]3(CCC(=O)[C@H]32)[C@@H](C)[C@@H]1O | 18.3 | 0.25 (≈ 0.417 µM) | 14.4 | 15.7 | 15.2 | 0.5 (≈ 0.834 µM) | 15.9 | 17.1 | 15.3 | 2 (≈ 3.33 µM) | 18.5 | 19.7 | 16 | 16.6 | 1 (≈ 1.67 µM) | 18.4
C=C[C@]1(C)C[C@@H](OC(=O)CSC(C)(C)CNC(=O)c2ccccc2N)[C@]2(C)[C@H](C)CC[C@]3(CCC(=O)[C@H]32)[C@@H](C)[C@@H]1O | 17.4 | 1 (≈ 1.71 µM) | 15.3 | 13.1 | 16 | 0.5 (≈ 0.855 µM) | 11.8 | 13.7 | 16.6 | 0.5 (≈ 0.855 µM) | 13.8 | 19.6 | 12 | 11.9 | 2 (≈ 3.42 µM) | 18.9
